Test results as given in article PMC7088158 (International Journal of Peptide Research and Therapeutics, 2006).

Key:
[1] = Aqueous solubility of the substrates; assay type: physicochemical; details: standard form (CFO-1 N-terminus, Lys(BHQ-2)-amide C-terminus)
[2] = target: T1, Human erythrocyte calpain I (Homo sapiens, UniProt P07384); assay type: biochemical; details: pH 7.5
T1 sequence (P07384 1-714): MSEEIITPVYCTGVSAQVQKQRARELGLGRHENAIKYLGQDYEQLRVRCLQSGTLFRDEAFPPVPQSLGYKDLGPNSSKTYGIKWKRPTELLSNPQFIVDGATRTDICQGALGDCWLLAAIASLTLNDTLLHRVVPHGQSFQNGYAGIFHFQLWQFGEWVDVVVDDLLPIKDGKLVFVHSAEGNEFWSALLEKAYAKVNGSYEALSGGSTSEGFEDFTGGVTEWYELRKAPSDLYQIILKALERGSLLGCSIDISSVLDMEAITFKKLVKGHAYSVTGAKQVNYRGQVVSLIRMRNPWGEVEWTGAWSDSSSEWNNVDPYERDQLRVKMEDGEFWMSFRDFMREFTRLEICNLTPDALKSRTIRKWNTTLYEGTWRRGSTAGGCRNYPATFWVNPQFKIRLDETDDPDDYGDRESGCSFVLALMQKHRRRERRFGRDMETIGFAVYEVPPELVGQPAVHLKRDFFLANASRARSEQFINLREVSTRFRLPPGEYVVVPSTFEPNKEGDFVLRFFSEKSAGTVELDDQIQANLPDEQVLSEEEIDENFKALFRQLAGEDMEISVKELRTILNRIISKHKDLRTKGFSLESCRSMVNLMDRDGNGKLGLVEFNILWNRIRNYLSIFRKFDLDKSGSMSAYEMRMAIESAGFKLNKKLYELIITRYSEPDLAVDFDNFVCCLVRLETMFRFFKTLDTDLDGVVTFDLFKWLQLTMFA
T1 sequence (P04632 1-268 partner): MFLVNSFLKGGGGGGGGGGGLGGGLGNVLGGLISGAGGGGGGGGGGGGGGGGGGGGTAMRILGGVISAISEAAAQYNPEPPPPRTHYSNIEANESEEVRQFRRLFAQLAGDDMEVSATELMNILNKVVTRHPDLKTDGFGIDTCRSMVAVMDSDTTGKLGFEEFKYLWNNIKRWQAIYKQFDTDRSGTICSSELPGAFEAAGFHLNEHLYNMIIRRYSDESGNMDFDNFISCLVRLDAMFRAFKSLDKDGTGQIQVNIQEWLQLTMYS

[3] = target: α-chymotrypsin (Bos taurus, UniProt P00766, DEL14-15/DEL147-148); details: pH 7.5
[4] = tested on: primary hippocampal neurons; experiment: Live cell imaging of probe entry and fluorescence in primary hippocampal neurons; assay type: cell-based, rat; details: cA 1 μM preloaded 30 min in Ca2+-free buffer, ionomycin 5 μM then CaCl2 0.2 mM
In short: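 Hippocampal neurons from E18 rat hippocampi, papain-dissociated (2 mg/mL, 30 min, 37 °C), plated at 1 × 10^5 cells/well on poly-D-lysine cover glasses and used at 9–12 DIV. Medium was Neurobasal/B27 with 1% FBS and glutamate, half-replaced on days 4 and 7. Confocal imaging at 37 °C, 20× air objective, 543 nm excitation, 560–615 nm emission, frames every 1–2 min.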

[5] = tested on: primary cortical neurons; experiment: Live cell imaging of probe entry and fluorescence in primary cortical neurons; assay type: cell-based, rat; details: washed
In short: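 Cortical neurons from E18 rat cortices, papain-dissociated (2 mg/mL, 30 min, 37 °C), plated at 1 × 10^5 cells/well on poly-D-lysine-coated chambered cover glasses in Neurobasal/B27 medium and used at 5 DIV. Confocal live imaging used a 20× air objective at 37 °C, with 543 nm excitation and emission collected at 560–615 nm. Frames were taken every 1–2 min.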

[6] = tested on: trypsin; details: pH 7.5

For VVTAEA [cJ], the “Solubility, in words” value [1] was “very poorly soluble”.
For PLLAERP [cXb], the “Effectiveness as calpain substrate, in words” value (from here on “Effectiveness”) [2] was “at least as an effective calpain substrate as its parent” and the “Stability to chymotrypsin, in words” value [3] was “considerably improved chymotryptic stability”.
In the case of GSGTSS [cA], the “Effectiveness” value [2] is reported as “proceeded only partially” and the “Intracellular fluorescence on activation of calpain pathways by ionomycin” value [4] is reported as “fluorescence was observed”.
For PLLAERP [cXe], the “Effectiveness” value [2] was “improved calpain substrate”, the “Stability to chymotrypsin, in words” value [3] was “very much more stable to chymotrypsin” and the “Intracellular fluorescence following ionomycin” value ([5]; cXe 2 μM 40 min, ionomycin 5 μM) was “increased intracellular fluorescence”. The “Entry into cells without transporter sequence” value ([5]; cXe 2 μM preloaded 40 min, confocal imaging 37 °C) was “proved to enter cells without a transporter sequence”.
With PLVAERP [cXc] the “Effectiveness” value [2] was “dramatically reduced the effectiveness of calpain processing”.
With PLFAER [cW] the “Effectiveness” value [2] was “far superior calpain substrate compared to cA” and the “Stability to trypsin, in words” value [6] was “poor stability”.
For PLLAERP [cXg], the “Stability to chymotrypsin, in words” value [3] was “significantly improved”.
For PLLAERP [cXf], the “Stability to chymotrypsin, in words” value [3] was “little improvement”.
For PLGAERP [cXa], the “Effectiveness” value [2] was “rather similar as a calpain substrate to its parent” and the “Stability to chymotrypsin, in words” value [3] was “affected remarkably little”.
With EVYGM*M* [cG] the “Solubility, in words” value [1] was “very poorly soluble”.
For VVQAGI [cM], the “Solubility, in words” value [1] was “very poorly soluble”.
